Activity calls are given as the source filed them. The calls are words filed in the database; no cut-off is given here.
Key:
Danio rerio [1] = species: Danio rerio; assay: Inhibition of BMPR1 in zebrafish assessed as penetrance of moderate embryonic axis dorsalization at 7.5 uM treated at 3 hrs post-fertilization measured at 48 hrs; design: scale not given: the % may be the effect or the level left
Danio rerio [2] = species: Danio rerio; assay: Inhibition of BMPR1 in zebrafish assessed as penetrance of normal embryonic axis dorsalization at 10 uM treated continuously from 2 hrs post-fertilization measured after 48 hrs; design: scale not given: the % may be the effect or the level left
Mus musculus [3] = species: Mus musculus; assay: Inhibition of BMPR1-mediated Smad-5 phosphorylation in BMP4-stimulated mouse PASMC at 4 uM treated 30 mins before BMP4 challenge measured after 30 mins by immunoblot analysis
Outline: (§1)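 Wild-type mouse PASMCs were kept in RPMI with 0.5% FCS for 24 h. They were preincubated with compound or vehicle for 30 min, then stimulated for 30 min with recombinant BMP2, BMP4, BMP6 or BMP7 at 10 ng ml−1. Lysates in SDS buffer were immunoblotted with anti-phospho-SMAD1/5/8. Total SMAD1 and α-tubulin served as loading controls, and bands were quantified by phosphorimager.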

Danio rerio [4] = species: Danio rerio; assay: Inhibition of BMPR1 in zebrafish assessed as penetrance of normal embryonic axis dorsalization at 2 uM treated at 3 hrs post-fertilization measured at 48 hrs; design: scale not given: the % may be the effect or the level left
Mus musculus [5] = species: Mus musculus; assay: Inhibition of BMPR1-mediated MAPK p38 phosphorylation in BMP4-stimulated mouse PASMC at 100 to 200 ng/ml treated 30 mins before BMP4 challenge measured after 30 mins by immunoblot analysis
Outline: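 Mouse PASMCs were serum-reduced 24 h in 0.5% FCS RPMI, pretreated 30 min with noggin or vehicle, then given BMP4 for 30 min. Lysates in SDS buffer were immunoblotted for phospho-SMAD1/5/8 and phospho-MAPK p38, and signals were quantitated by phosphorimager.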

Mus musculus [6] = species: Mus musculus; assay: Inhibition of BMPR1-mediated Smad-1 phosphorylation in BMP4-stimulated mouse PASMC at 4 uM treated 30 mins before BMP4 challenge measured after 30 mins by immunoblot analysis
Outline: (§2)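 PASMCs (wild-type or BMPR-II–deficient) were kept 24 h in RPMI with 0.5% FCS, preincubated 30 min with compound or vehicle, then stimulated 30 min with recombinant BMP (10 ng ml−1). Extracts in SDS-lysis buffer were immunoblotted for phospho-SMAD1/5/8, with total SMAD1 and α-tubulin as loading controls. Bands were quantitated by phosphorimager.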

Danio rerio [7] = species: Danio rerio; assay: Inhibition of BMPR1 in zebrafish assessed as severity of embryonic axis dorsalization at 10 uM treated at 2 to 8 hrs post-fertilization measured at 48 hrs; design: scale not given: the % may be the effect or the level left
Danio rerio [8] = species: Danio rerio; assay: Toxicity in zebrafish assessed as survivability at 10 uM treated at 3 hrs post-fertilization measured at 48 hrs; assay type: organism-based; settings: in vivo
Danio rerio [9] = species: Danio rerio; assay: Inhibition of BMPR1 in zebrafish assessed as severity of embryonic axis dorsalization at 0.5 uM treated at 3 hrs post-fertilization measured at 48 hrs; design: scale not given: the % may be the effect or the level left
Mus musculus [10] = species: Mus musculus; assay: Inhibition of BMPR1-mediated Smad-1 phosphorylation in BMP2-stimulated mouse BMPR2 deficient PASMC at 4 uM treated 30 mins before BMP2 challenge measured after 30 mins by immunoblot analysis; outline: as §2
Mus musculus [11] = species: Mus musculus; assay: Inhibition of BMPR1-mediated Smad-8 phosphorylation in BMP2-stimulated mouse BMPR2 deficient PASMC at 4 uM treated 30 mins before BMP2 measured after 30 mins by immunoblot analysis
Danio rerio [12] = species: Danio rerio; assay: Inhibition of BMPR1 in zebrafish assessed as penetrance of moderate embryonic axis dorsalization at 10 uM treated continuously from 4 hrs post-fertilization measured after 48 hrs; design: scale not given: the % may be the effect or the level left
Outline: (§3)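 Compound added at the stated times and concentrations. Gross morphology scored visually at up to 48 h.p.f. for dorsalization of the embryonic axis.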

Mus musculus [13] = species: Mus musculus; assay: Inhibition of BMPR1-mediated Smad-1 phosphorylation in BMP7-stimulated mouse PASMC at 4 uM treated 30 mins before BMP7 challenge measured after 30 mins by immunoblot analysis; outline: as §1
Danio rerio [14] = assay: Inhibition of iron-dextran conjugate-induced Smad-1 phosphorylation in zebrafish at 23 ug/g, iv after 1 hr relative to control; assay type: functional
Mus musculus [15] = species: Mus musculus; assay: Inhibition of BMPR1-mediated Smad-1 phosphorylation in BMP6-stimulated mouse PASMC at 4 uM treated 30 mins before BMP6 challenge measured after 30 mins by immunoblot analysis; outline: as §2
Danio rerio [16] = species: Danio rerio; assay: Inhibition of BMPR1 in zebrafish assessed as embryonic axis dorsalization at 20 uM treated at 2 hrs post-fertilization measured after 36 hrs in presence of 1 ng chordin morpholino
Outline: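 Wild-type zebrafish embryos injected with 1 ng chordin morpholino, then exposed to vehicle or compound (20 µM) at 2 h.p.f. Photographed at 36 h.p.f. to score the intermediate cell mass and ventral tail fin structures.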

Danio rerio [17] = species: Danio rerio; assay: Inhibition of BMPR1 in zebrafish assessed as penetrance of moderate embryonic axis dorsalization at 10 uM treated at 2 to 8 hrs post-fertilization measured at 48 hrs; design: scale not given: the % may be the effect or the level left; outline: as §3
Danio rerio [18] = species: Danio rerio; assay: Inhibition of BMPR1 in zebrafish assessed as penetrance of mild embryonic axis dorsalization at 10 uM treated at 3 hrs post-fertilization measured at 48 hrs; design: scale not given: the % may be the effect or the level left; outline: as §3
Danio rerio [19] = species: Danio rerio; assay: Toxicity in zebrafish assessed as mortality at 0.2 to 10 uM; assay type: organism-based; settings: in vivo
Danio rerio [20] = species: Danio rerio; assay: Inhibition of BMPR1 in zebrafish assessed as penetrance of mild embryonic axis dorsalization at 5 uM treated at 3 hrs post-fertilization measured at 48 hrs; design: scale not given: the % may be the effect or the level left; outline: as §3
Mus musculus [21] = assay: Inhibition of iron-dextran conjugate-induced Smad-5 phosphorylation in C57BL/6 mouse at 23 ug/g, iv after 1 hr; assay type: functional, organism-based
Danio rerio [22] = species: Danio rerio; assay: Inhibition of BMPR1 in zebrafish assessed as penetrance of moderate embryonic axis dorsalization at 10 uM treated at 4 to 8 hrs post-fertilization measured at 48 hrs; design: scale not given: the % may be the effect or the level left; outline: as §3
Mus musculus [23] = species: Mus musculus; assay: Inhibition of BMPR1-mediated Smad-8 phosphorylation in BMP2-stimulated mouse PASMC at 4 uM treated 30 mins before BMP2 challenge measured after 30 mins by immunoblot analysis; outline: as §1
Danio rerio [24] = species: Danio rerio; assay: Inhibition of BMPR1 in zebrafish assessed as penetrance of moderate embryonic axis dorsalization at 10 uM treated continuously from 10 hrs post-fertilization measured at 48 hrs; design: scale not given: the % may be the effect or the level left; outline: as §3
Danio rerio [25] = species: Danio rerio; assay: Inhibition of BMPR1 in zebrafish assessed as severity of embryonic axis dorsalization at 10 uM treated continuously from 8 hrs post-fertilization measured at 48 hrs; design: scale not given: the % may be the effect or the level left
Mus musculus [26] = species: Mus musculus; assay: Inhibition of BMPR1-mediated Smad-8 phosphorylation in BMP7-stimulated mouse BMPR2 deficient PASMC at 4 uM treated 30 mins before BMP7measured after 30 mins by immunoblot analysis
HepG2 = assay: Inhibition of hepcidin mRNA expression in human HepG2 cells at 10 uM […] by qRT-PCR analysis relative to control; assay type: functional
Mus musculus [27] = species: Mus musculus; assay: Inhibition of ALK3-mediated Smad-8 phosphorylation in BMPR2 deficient mouse PASMC at 10 uM by immunoblot analysis
Outline: (§4)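 BMPR-II–deficient mouse PASMCs (RPMI, 10% FBS) transiently transfected with constitutively active ALK2, ALK3 or ALK6 cDNA, or plasmid-only control. Incubated with or without compound (10 µM). Extracts lysed in SDS buffer, run on SDS-PAGE and immunoblotted for phospho-SMAD1/5/8; quantitated by phosphorimager.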

Mus musculus [28] = species: Mus musculus; assay: Inhibition of ALK6-mediated Smad-8 phosphorylation in BMPR2 deficient mouse PASMC at 10 uM by immunoblot analysis; outline: as §4

With c1cc(-c2cnn3cc(-c4ccc(OCCN5CCCCC5)cc4)cnc23)ccn1 [DORSOMORPHIN] the Activity (Danio rerio [1]) was 42%, the Activity (Danio rerio [2]) was 0% and the inhibition (Mus musculus [3]) was “Active”. The Activity (Danio rerio [4]) was 100%, the inhibition (Mus musculus [5]) was “Active” and the inhibition (Mus musculus [6]) was “Active”. For the same molecule, the Activity (Danio rerio [7]) was 100%, the Activity (Danio rerio [8]) was “Non-toxic” and the Activity (Danio rerio [9]) was 0%. For the same molecule, the inhibition (Mus musculus [10]) was “Active”, the inhibition (Mus musculus [11]) was “Active” and the Activity (Danio rerio [12]) was 100%. The inhibition (Mus musculus [13]) was “Active”, the “fold change (FC)” value (Danio rerio [14]) was 3 and the inhibition (Mus musculus [15]) was “Active”. For the same molecule, the inhibition (Danio rerio [16]) was “Active”, the Activity (Danio rerio [17]) was 0% and the Activity (Danio rerio [18]) was 3%. For the same molecule, the Activity (Danio rerio [19]) was “Non-toxic”, the Activity (Danio rerio [20]) was 19% and the inhibition (Mus musculus [21]) was “Active”. The Activity (Danio rerio [22]) was 35%, the inhibition (Mus musculus [23]) was “Active” and the Activity (Danio rerio [24]) was 0%. For the same molecule, the Activity (Danio rerio [25]) was 0%, the inhibition (Mus musculus [26]) was “Active” and the “fold change (FC)” value (HepG2) was 50. For the same molecule, the inhibition (Mus musculus [27]) was “Active” and the inhibition (Mus musculus [28]) was “Active”.

Reference: ChEMBL document CHEMBL1212693, “Dorsomorphin inhibits BMP signals required for embryogenesis and iron metabolism” (Nat Chem Biol, 2008)
